Activity calls are given as the source filed them. The rule behind the calls is not given here.
Key:
[1] = target: T1, NAD-dependent protein deacetylase sirtuin-2 (Homo sapiens) (UniProt Q8IXJ6); test: (§1) Non-competitive inhibition of human recombinant SIRT2 using Z-QPK(Me)2K(Ac) as substrate assessed as decrease in maximal enzyme activity preincubated for 60 mins followed by substrate addition measured after 30 mins by double-reciprocal plot analysis in presence of 185 to 5000 uM NAD+
T1 sequence (whole entry): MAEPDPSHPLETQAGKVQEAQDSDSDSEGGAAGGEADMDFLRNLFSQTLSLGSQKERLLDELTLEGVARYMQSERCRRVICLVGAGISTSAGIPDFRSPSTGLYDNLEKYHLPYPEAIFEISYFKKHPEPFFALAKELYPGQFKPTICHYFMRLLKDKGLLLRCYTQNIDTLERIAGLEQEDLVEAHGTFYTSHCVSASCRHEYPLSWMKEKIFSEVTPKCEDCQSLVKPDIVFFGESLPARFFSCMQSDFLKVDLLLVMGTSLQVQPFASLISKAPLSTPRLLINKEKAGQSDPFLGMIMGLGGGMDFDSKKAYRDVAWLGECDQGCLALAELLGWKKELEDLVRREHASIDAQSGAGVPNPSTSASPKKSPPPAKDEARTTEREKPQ
Outline: (§2)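 Recombinant human SIRT2 at 0.2 unit/well, preincubated 60 min at 25 °C (400 rpm) with inhibitor at four levels including zero, 2.5% DMSO. Detection reagent (acetylated Z-QPK(Me)2K(Ac)-aminoluciferin, NAD and developer) was premixed 60 min at 37 °C, added, and incubated 30 min at 25 °C before luminescence was read. For line 17, substrate was varied (4.12–333.3 µM) at fixed NAD. For line 16, NAD was varied (four levels) at 38.5 µM substrate. Double-reciprocal plots were made, and their slopes replotted against inhibitor concentration for apparent Ki.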

[2] = target: T2, NAD-dependent protein deacetylase sirtuin-2 (Homo sapiens, UniProt Q8IXJ6); test: as §1; details: read-out: Ki(app); outline: as §2
T2 sequence (Q8IXJ6 whole entry): T1 sequence (whole entry)

[3] = target: T3, NAD-dependent protein deacetylase sirtuin-1 (Homo sapiens, UniProt Q96EB6); test: Inhibition of human recombinant SIRT1 assessed as deacetylation of N-acetyl lysine residue in p53 (317 to 320) after 30 mins by luciferase-mediated luminescence assay
T3 sequence (Q96EB6 whole entry): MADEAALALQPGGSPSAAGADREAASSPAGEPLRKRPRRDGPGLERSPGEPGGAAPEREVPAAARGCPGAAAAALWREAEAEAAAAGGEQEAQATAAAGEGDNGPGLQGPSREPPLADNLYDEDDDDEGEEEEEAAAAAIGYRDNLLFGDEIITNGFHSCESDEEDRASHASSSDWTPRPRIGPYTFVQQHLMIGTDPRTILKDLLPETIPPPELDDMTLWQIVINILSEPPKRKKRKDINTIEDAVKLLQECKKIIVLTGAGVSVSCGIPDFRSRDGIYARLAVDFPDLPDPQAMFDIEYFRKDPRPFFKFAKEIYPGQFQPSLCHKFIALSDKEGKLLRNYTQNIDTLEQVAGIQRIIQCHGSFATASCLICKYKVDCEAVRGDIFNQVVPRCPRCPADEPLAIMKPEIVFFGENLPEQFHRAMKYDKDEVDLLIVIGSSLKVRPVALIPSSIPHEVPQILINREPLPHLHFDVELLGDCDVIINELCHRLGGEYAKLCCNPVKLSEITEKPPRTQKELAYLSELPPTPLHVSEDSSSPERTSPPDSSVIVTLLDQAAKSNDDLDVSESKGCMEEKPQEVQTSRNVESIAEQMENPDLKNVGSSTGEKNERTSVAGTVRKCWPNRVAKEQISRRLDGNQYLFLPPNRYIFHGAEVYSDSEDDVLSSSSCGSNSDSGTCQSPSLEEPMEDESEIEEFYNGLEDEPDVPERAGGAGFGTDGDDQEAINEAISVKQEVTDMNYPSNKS

MDA-MB-231 [4] = test: Induction of apoptosis in human MDA-MB-231 cells assessed as upregulation of cleaved caspase-3 protein expression at 2 to 8 uM after 24 hrs by Western blot analysis; assay type: functional, cell-based
Outline: (§3)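 Cells seeded at 50,000 cells/mL in high-glucose DMEM containing compound (0.5% v/v DMSO) and incubated at 37 °C, 5% CO2: HepG2 6 h, MDA-MB-231 24 h. Washed cells were lysed on ice ≥20 min in Tris/NaCl/EDTA/Triton buffer with protease and phosphatase inhibitors, then protein measured by Bradford. SDS-PAGE blots were probed overnight at 4 °C with primary antibodies and detected by HRP/ECL, with re-probing after stripping. Each blot was repeated ≥3 times.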

Homo sapiens [5] = species on record: Homo sapiens; test: Inhibition of protease (unknown origin) using deacetylated peptide as substrate assessed as luminescence at 10 uM after 30 mins relative to control; design: scale not given: the % may be the effect or the level left
Outline: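 Counter-screen without sirtuin: compound from DMSO stock diluted in Sirt-Glo buffer, then Sirt-Glo reagent added carrying non-acetylated control peptide. DMSO was 2.5% v/v. Mixed by shaking 30 min at 25 °C, then luminescence read. Result is % of control (peptide plus reagent in vehicle) after subtracting the vehicle-only blank.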

[6] = Cytotoxicity against human IMR90 cells assessed as cell viability after 72 hrs by MTS assay; assay type: cell-based; details: IMR-90, 72 h
HepG2 = test: Growth inhibition of human HepG2 cells after 72 hrs by MTS assay; assay type: functional, cell-based; details: HepG2, 72 h
Outline: (§4)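 Cells in DMEM with 10% heat-treated FBS and penicillin/streptomycin, subcultured at 85–90% confluence and used within 15 passages. Seeded 2500 cells/well and grown 24 h, then compound was added (0.5% v/v DMSO final) for 72 h at 37 °C, 5% CO2. MTS was added for 4 h in the dark and absorbance read at 490 nm. Viability is corrected for compound and vehicle blanks.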

[7] = Inhibition of luciferase (unknown origin) using deacetylated peptide as substrate assessed as luminescence at 100 uM after 30 mins relative to control; design: scale not given: the % may be the effect or the level left
Homo sapiens [8] = species on record: Homo sapiens; test: Inhibition of protease (unknown origin) using deacetylated peptide as substrate assessed as luminescence at 25 uM after 30 mins relative to control; design: scale not given: the % may be the effect or the level left
[9] = target: T1, NAD-dependent protein deacetylase sirtuin-2 (Homo sapiens); test: Inhibition of SIRT2 in human MDA-MB-231 cells assessed as increase in acetylated p53 at Lys382 and alpha-tubulin level at 2 to 4 uM after 24 hrs by Western blot analysis; assay type: cell-based; outline: as §3
MDA-MB-231 [10] = test: Growth inhibition of human MDA-MB-231 cells after 72 hrs by MTS assay; assay type: functional, cell-based; details: MDA-MB-231, 72 h; outline: as §4
[11] = Self-aggregation of the compound in PBS assessed as derived light scattering count rate at 10 uM at pH 7.4 (reference value: 15.5 +/- 0.4 kilocount/sec); assay type: physicochemical; details: buffer, pH 7.4, 10 µM

inhibition [1]: Dose-dependent effect | Ki [2]: 3.7 µM | IC50 [3]: 16.7 µM | Activity (Homo sapiens [5]): 96.5% | IC50 (HepG2): 2100 nM | Activity [7]: 94.3% | Activity (Homo sapiens [8]): 94.9% | inhibition [9]: Active | IC50 (MDA-MB-231 [10]): 2100 nM | Activity [11]: 95 kC/sec
Structure (SMILES): CCCCCCCCn1c2c(c3cc(-c4ccc(S(C)(=O)=O)cc4)ccc31)CNCC2
Activity (MDA-MB-231 [4]): Active | IC50 [6]: 2720 nM

— ChEMBL document CHEMBL3407343, “Functionalized tetrahydro-1H-pyrido[4,3-b]indoles: a novel chemotype with Sirtuin 2 inhibitory activity” (Eur J Med Chem, 2015)
